Test results published in ChEMBL document CHEMBL2146441, “2,6-Disubstituted imidazo[2,1-b][1,3,4]thiadiazoles: search for anticancer agents” (2012).

Legend:
Type in all cases: functional
SK-MEL-2 = experiment: Cytotoxicity against human SK-MEL-2 cells assessed as cell growth at 10^-5 M after 48 hrs by SRB assay; details: SK-MEL-2, 48 h, read-out: Activity
NCI-H460 = experiment: Growth inhibition of human NCI-H460 cells after 48 hrs by SRB assay; details: NCI-H460, 48 h; for CC50: read-out: LC50 (the source's name)
Summary of the method: (§1)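 Adherent NCI-60 lines grown in RPMI 1640 with 5% FBS, seeded at 5000–40,000 cells/well, and preincubated 24 h at 37 °C, 5% CO2. Compound, stocked in DMSO, given either once at 10^-5 M or at five 10-fold dilutions for 48 h. Cells fixed with cold TCA (final 10%), stained with 0.4% SRB, and read at 515 nm. GI50 taken as 50% reduction in net protein increase versus time-zero and control plates.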

SR = experiment: Cytotoxicity against human SR cells assessed as cell growth at 10^-6 M after 48 hrs by SRB assay; details: read-out: Activity
NCI-H522 [1] = experiment: Cytotoxicity against human NCI-H522 cells assessed as cell growth at 10^-6 M after 48 hrs by SRB assay; details: NCI-H522, 48 h, read-out: Activity
SNB-19 = experiment: Growth inhibition of human SNB19 cells after 48 hrs by SRB assay; details: SNB-19, 48 h; for CC50: read-out: LC50 (the source's name); summary of the method: as §1
UACC-62 = experiment: Cytotoxicity against human UACC62 cells assessed as cell growth at 10^-6 M after 48 hrs by SRB assay; details: UACC-62, 48 h, read-out: Activity
ACHN [2] = experiment: Cytotoxicity against human ACHN cells assessed as cell growth at 10^-6 M after 48 hrs by SRB assay; details: read-out: Activity
Summary of the method: (§2)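 NCI-60 screen: lines kept in RPMI 1640 with 5% FBS, seeded at 5000–40,000 cells/well by doubling time, preincubated 24 h at 37 °C in 5% CO2. Time-zero plates TCA-fixed at drug addition. DMSO stocks diluted in medium, 48 h exposure. Fixation in cold TCA (final 10% adherent, 16% suspension), 0.4% SRB stain, solubilised in 10 mM Tris base, A515. Percent growth computed against control and time-zero.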

IGROV-1 = experiment: Cytotoxicity against human IGROV1 cells assessed as cell growth at 10^-5 M after 48 hrs by SRB assay; details: IGROV-1, 48 h, read-out: Activity
Summary of the method: (§3)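 NCI-60 five-dose screen. Cells were grown in RPMI 1640 with 5% FBS and seeded at 5000–40,000 cells/well according to doubling time. They were pre-incubated 24 h at 37 °C in 5% CO₂, and time-zero (Tz) plates were TCA-fixed at drug addition. Five 10-fold dilutions of DMSO stock were applied for 48 h. Read-out was SRB staining, 515 nm absorbance, with percent growth calculated versus Tz and untreated control.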

U-251 = experiment: Cytotoxicity against human U251 cells assessed as cell growth at 10^-6 M after 48 hrs by SRB assay; details: U-251, 48 h, read-out: Activity
NCI-H226 = experiment: Cytotoxicity against human NCI-H226 cells assessed as cell growth at 10^-8 M after 48 hrs by SRB assay; details: NCI-H226, 48 h, read-out: Activity
NCI-H522 [3] = experiment: Cytotoxicity against human NCI-H522 cells assessed as cell growth at 10^-7 M after 48 hrs by SRB assay; details: NCI-H522, 48 h, read-out: Activity
HCT-116 = experiment: Cytotoxicity against human HCT116 cells assessed as cell growth at 10^-7 M after 48 hrs by SRB assay; details: HCT-116, 48 h, read-out: Activity; summary of the method: as §3
HOP-62 [4] = experiment: Cytotoxicity against human HOP62 cells assessed as cell growth at 10^-6 M after 48 hrs by SRB assay; details: HOP-62, 48 h, read-out: Activity; summary of the method: as §3
786-0 = experiment: Cytotoxicity against human 786-0 cells assessed as cell growth at 10^-7 M after 48 hrs by SRB assay; details: 786-0, 48 h, read-out: Activity; summary of the method: as §2
LOX IMVI = experiment: Growth inhibition of human LOXIMVI cells after 48 hrs by SRB assay; summary of the method: as §1
SNB-75 = experiment: Cytotoxicity against human SNB75 cells assessed as cell growth at 10^-5 M after 48 hrs by SRB assay; details: SNB-75, 48 h, read-out: Activity
SN12C = experiment: Cytotoxicity against human SN12C cells assessed as cell growth at 10^-6 M after 48 hrs by SRB assay; details: read-out: Activity
OVCAR-8 = experiment: Growth inhibition of human OVCAR8 cells after 48 hrs by SRB assay; details: OVCAR-8, 48 h; for CC50: read-out: LC50 (the source's name); summary of the method: as §1
COLO = experiment: Cytotoxicity against human COLO […] cells assessed as cell growth at 10^-7 M after 48 hrs by SRB assay; details: read-out: Activity; summary of the method: as §2
ACHN [5] = experiment: Cytotoxicity against human ACHN cells assessed as cell growth at 10^-7 M after 48 hrs by SRB assay; details: read-out: Activity; summary of the method: as §2
MOLT-4 [6] = experiment: Growth inhibition of human MOLT4 cells after 48 hrs by SRB assay; details: MOLT-4, 48 h
Summary of the method: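 Leukemia suspension lines grown in RPMI 1640 with 5% FBS, seeded at 5000–40,000 cells/well, and preincubated 24 h at 37 °C, 5% CO2. Compound, stocked in DMSO, given either once at 10^-5 M or at five 10-fold dilutions for 48 h. Settled cells fixed with 80% TCA (final 16%), stained with SRB, and read at 515 nm. GI50 calculated against time-zero and control growth.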

EKVX = experiment: Cytotoxicity against human EKVX cells assessed as cell growth at 10^-7 M after 48 hrs by SRB assay; details: read-out: Activity; summary of the method: as §2
HCC 2998 = experiment: Cytotoxicity against human HCC2998 cells assessed as cell growth at 10^-8 M after 48 hrs by SRB assay; details: HCC 2998, 48 h, read-out: Activity; summary of the method: as §3
MOLT-4 [7] = experiment: Cytotoxicity against human MOLT4 cells assessed as cell growth at 10^-4 M after 48 hrs by SRB assay; details: MOLT-4, 48 h, read-out: Activity
NCI-H322M = experiment: Cytotoxicity against human NCI-H322M cells assessed as cell growth at 10^-6 M after 48 hrs by SRB assay; details: read-out: Activity
HOP-62 [8] = experiment: Cytotoxicity against human HOP62 cells assessed as cell growth at 10^-4 M after 48 hrs by SRB assay; details: HOP-62, 48 h, read-out: Activity; summary of the method: as §3
HCT-15 = experiment: Cytotoxicity against human HCT15 cells assessed as cell growth at 10^-7 M after 48 hrs by SRB assay; details: HCT-15, 48 h, read-out: Activity; summary of the method: as §3
CCRF-CEM = experiment: Cytotoxicity against human CCRF-CEM cells assessed as cell growth at 10^-5 M after 48 hrs by SRB assay; details: read-out: Activity; summary of the method: as §2
SW-620 = experiment: Cytotoxicity against human SW620 cells assessed as cell growth at 10^-7 M after 48 hrs by SRB assay; details: SW-620, 48 h, read-out: Activity

SMILES: COc1ccc(-c2nn3cc(-c4ccc(O)cc4O)nc3s2)cc1
- growth at 10 µM (SK-MEL-2): 9%
- GI50 (NCI-H460): 2.02 µM
- CC50 (NCI-H460): > 100 µM
- growth at 1 µM (SR): 72%
- growth at 1 µM (NCI-H522 [1]): 69%
- GI50 (SNB-19): 3.57 µM
- TGI (SNB-19): > 100 µM
- CC50 (SNB-19): > 100 µM
- growth at 1 µM (UACC-62): 81%
- growth at 1 µM (ACHN [2]): 100%
- growth at 10 µM (IGROV-1): 9%
- growth at 1 µM (U-251): 77%
- growth at 0.01 µM (NCI-H226): 94%
- growth at 0.1 µM (NCI-H522 [3]): 84%
- growth at 0.1 µM (HCT-116): 93%
- growth at 1 µM (HOP-62 [4]): 81%
- growth at 0.1 µM (786-0): 99%
- GI50 (LOX IMVI): 2.58 µM
- LC50 (lethal concentration, 50% net cell kill) (LOX IMVI): > 100 µM
- TGI (LOX IMVI): 31.4 µM
- growth at 10 µM (SNB-75): -66%
- growth at 1 µM (SN12C): 80%
- GI50 (OVCAR-8): 2.63 µM
- TGI (OVCAR-8): > 100 µM
- CC50 (OVCAR-8): > 100 µM
- growth at 0.1 µM (COLO): 106%
- growth at 0.1 µM (ACHN [5]): 101%
- GI50 (MOLT-4 [6]): 3.04 µM
- LC50 (MOLT-4 [6]): > 100 µM
- TGI (MOLT-4 [6]): 29.8 µM
- growth at 0.1 µM (EKVX): 92%
- growth at 0.01 µM (HCC 2998): 98%
- growth at 100 µM (MOLT-4 [7]): -22%
- growth at 1 µM (NCI-H322M): 77%
- growth at 100 µM (HOP-62 [8]): -22%
- growth at 0.1 µM (HCT-15): 92%
- growth at 10 µM (CCRF-CEM): 40%
- growth at 0.1 µM (SW-620): 96%

SMILES: COc1ccc(-c2nn3cc(-c4cccc(N)c4)nc3s2)cc1
- growth at 10 µM (SK-MEL-2): 39%
- GI50 (NCI-H460): 3.36 µM
- TGI (NCI-H460): 28.9 µM
- CC50 (NCI-H460): > 100 µM
- growth at 1 µM (SR): 81%
- growth at 1 µM (NCI-H522 [1]): 60%
- GI50 (SNB-19): 12.4 µM
- TGI (SNB-19): > 100 µM
- CC50 (SNB-19): > 100 µM
- growth at 1 µM (UACC-62): 71%
- growth at 1 µM (ACHN [2]): 93%
- growth at 10 µM (IGROV-1): 20%
- growth at 1 µM (U-251): 95%
- growth at 0.01 µM (NCI-H226): 92%
- growth at 0.1 µM (NCI-H522 [3]): 83%
- growth at 0.1 µM (HCT-116): 99%
- growth at 1 µM (HOP-62 [4]): 84%
- growth at 0.1 µM (786-0): 105%
- GI50 (LOX IMVI): 3.38 µM
- LC50 (lethal concentration, 50% net cell kill) (LOX IMVI): > 100 µM
- TGI (LOX IMVI): 29.5 µM
- growth at 10 µM (SNB-75): -24%
- growth at 1 µM (SN12C): 73%
- GI50 (OVCAR-8): 4.97 µM
- TGI (OVCAR-8): 23 µM
- CC50 (OVCAR-8): 89.9 µM
- growth at 0.1 µM (COLO): 101%
- growth at 0.1 µM (ACHN [5]): 105%
- GI50 (MOLT-4 [6]): 3 µM
- LC50 (MOLT-4 [6]): > 100 µM
- TGI (MOLT-4 [6]): > 100 µM
- growth at 0.1 µM (EKVX): 72%
- growth at 0.01 µM (HCC 2998): 98%
- growth at 100 µM (MOLT-4 [7]): 7%
- growth at 1 µM (NCI-H322M): 86%
- growth at 100 µM (HOP-62 [8]): -54%
- growth at 0.1 µM (HCT-15): 106%
- growth at 10 µM (CCRF-CEM): 10%
- growth at 0.1 µM (SW-620): 95%
